Measured values as given in ChEMBL document CHEMBL4196166 (J Med Chem, 2018).
Activity calls are given as the source filed them. The calls are words filed in the database; no cut-off is given here.

Tests used:
[1] = target: T1, Urokinase-type plasminogen activator (Homo sapiens, UniProt P00749); test: Inhibition of human kidney uPA using Z-Gly-Gly-Arg-AMC as substrate measured over 15 mins by fluorescence assay
[2] = target: T2, Epithelial sodium channel subunit alpha (Homo sapiens, UniProt P37088); test: Inhibition of S-3969-stimulated recombinant human ENaC alpha subunit expressed in HEK293 cells at 10 uM preincubated for 5 mins followed by S-3969 stimulation by FLIPR assay; assay type: cell-based; details: hek293, 10 µM
T2 sequence (P37088 whole entry): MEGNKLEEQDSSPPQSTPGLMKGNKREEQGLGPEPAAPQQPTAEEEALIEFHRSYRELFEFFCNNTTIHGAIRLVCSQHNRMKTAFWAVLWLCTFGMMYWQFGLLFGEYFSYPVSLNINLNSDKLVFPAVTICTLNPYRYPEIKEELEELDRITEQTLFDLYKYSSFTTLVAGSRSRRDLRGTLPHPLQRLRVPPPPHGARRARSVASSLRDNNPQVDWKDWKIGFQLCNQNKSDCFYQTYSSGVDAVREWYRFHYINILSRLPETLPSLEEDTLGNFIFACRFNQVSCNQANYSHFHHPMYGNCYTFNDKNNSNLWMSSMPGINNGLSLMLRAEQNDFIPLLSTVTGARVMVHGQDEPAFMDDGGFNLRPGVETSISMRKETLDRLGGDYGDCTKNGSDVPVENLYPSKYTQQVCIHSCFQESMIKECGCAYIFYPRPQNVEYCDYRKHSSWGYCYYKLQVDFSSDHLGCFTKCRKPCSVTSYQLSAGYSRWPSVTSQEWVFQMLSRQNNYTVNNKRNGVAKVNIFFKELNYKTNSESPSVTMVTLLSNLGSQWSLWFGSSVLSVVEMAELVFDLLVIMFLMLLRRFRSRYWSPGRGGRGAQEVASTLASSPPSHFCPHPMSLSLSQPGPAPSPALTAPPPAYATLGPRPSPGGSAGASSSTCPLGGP
Procedure, shortened: (§1)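 HEK-293 cells transfected with human ENaC α, β and γ cDNA together, plated at 20 000 cells/well, incubated overnight at 37 °C. Loaded with membrane-potential red dye for 30 min at 37 °C. Compound preincubated 5 min in HEPES-buffered salt solution (pH 7.4, 0.3% DMSO), then stimulated with 1 µM S-3969, read on FLIPR. Signal normalized to agonist alone (100%) and agonist plus 30 µM benzamil (0%). n = 4 wells.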

[3] = target: T3, Epithelial sodium channel subunit beta (Homo sapiens, UniProt P51168); test: Inhibition of S-3969-stimulated recombinant human ENaC beta subunit expressed in HEK293 cells at 10 uM preincubated for 5 mins followed by S-3969 stimulation by FLIPR assay; assay type: cell-based; details: hek293, 10 µM; procedure, shortened: as §1
T3 sequence (P51168 whole entry): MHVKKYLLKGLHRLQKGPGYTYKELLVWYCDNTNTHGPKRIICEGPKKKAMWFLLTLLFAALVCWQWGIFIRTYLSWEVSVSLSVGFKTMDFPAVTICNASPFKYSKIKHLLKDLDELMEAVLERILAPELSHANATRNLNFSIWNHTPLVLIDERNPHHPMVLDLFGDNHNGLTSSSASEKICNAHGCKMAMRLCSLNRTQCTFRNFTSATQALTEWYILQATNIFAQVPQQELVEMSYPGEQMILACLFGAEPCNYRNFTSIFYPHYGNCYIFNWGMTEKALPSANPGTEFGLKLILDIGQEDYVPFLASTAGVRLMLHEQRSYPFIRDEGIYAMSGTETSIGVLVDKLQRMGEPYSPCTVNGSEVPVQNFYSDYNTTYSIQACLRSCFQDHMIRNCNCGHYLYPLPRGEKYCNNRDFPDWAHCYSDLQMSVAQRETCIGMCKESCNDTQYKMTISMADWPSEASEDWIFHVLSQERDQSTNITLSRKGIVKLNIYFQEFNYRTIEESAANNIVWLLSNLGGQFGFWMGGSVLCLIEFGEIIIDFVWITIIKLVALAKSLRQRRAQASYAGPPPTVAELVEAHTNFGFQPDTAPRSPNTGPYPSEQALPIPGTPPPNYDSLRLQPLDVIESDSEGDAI

[4] = target: T4, Epithelial sodium channel subunit gamma (Homo sapiens, UniProt P51170); test: Inhibition of S-3969-stimulated recombinant human ENaC gamma subunit expressed in HEK293 cells at 10 uM preincubated for 5 mins followed by S-3969 stimulation by FLIPR assay; assay type: cell-based; details: hek293, 10 µM; procedure, shortened: as §1
T4 sequence (P51170 whole entry): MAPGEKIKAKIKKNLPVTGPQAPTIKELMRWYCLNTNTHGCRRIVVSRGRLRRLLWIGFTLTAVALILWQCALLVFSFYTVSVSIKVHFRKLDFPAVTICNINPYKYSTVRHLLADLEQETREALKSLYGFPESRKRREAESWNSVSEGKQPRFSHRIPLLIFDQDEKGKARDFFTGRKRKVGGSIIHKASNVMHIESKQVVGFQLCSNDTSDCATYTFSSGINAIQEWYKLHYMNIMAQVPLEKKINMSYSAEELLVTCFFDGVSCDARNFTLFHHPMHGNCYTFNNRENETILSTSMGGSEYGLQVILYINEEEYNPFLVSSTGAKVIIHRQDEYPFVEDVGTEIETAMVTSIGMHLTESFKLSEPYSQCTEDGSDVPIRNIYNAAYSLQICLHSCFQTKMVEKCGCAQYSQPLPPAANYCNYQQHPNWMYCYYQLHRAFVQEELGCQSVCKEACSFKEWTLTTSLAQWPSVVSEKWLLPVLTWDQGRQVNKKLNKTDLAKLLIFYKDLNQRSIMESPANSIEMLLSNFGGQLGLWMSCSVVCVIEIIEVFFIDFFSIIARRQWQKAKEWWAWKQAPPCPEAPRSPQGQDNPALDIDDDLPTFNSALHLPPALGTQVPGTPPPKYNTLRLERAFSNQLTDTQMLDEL

[5] = target: Trypsin (Homo sapiens, UniProt P07477+P07478+P35030); test: Inhibition of trypsin (unknown origin) at 10 nM to 33.3 uM after 30 mins by gel-based ABPP assay; assay type: protein assay
[6] = system: MDA-MB-231; test: Cytotoxicity against human MDA-MB-231 cells assessed as reduction in cell viability after 48 hrs by CellTiter 96 Aqueous One solution cell proliferation assay; assay type: functional, cell-based; details: MDA-MB-231, 48 h
Procedure, shortened: (§2)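 Cells grown in DMEM high glucose with 10% heat-inactivated FCS, seeded at 5000/well and left 18 h. Compounds added at 1 nM–100 µM final (0.2% vehicle), n = 4 wells per concentration, with colour blanks. After 48 h, MTS reagent added for 2 h and A490 read. IC50 from a variable-slope sigmoidal fit.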

[7] = system: HepG2; test: Cytotoxicity against human HepG2 cells assessed as reduction in cell viability after 48 hrs by CellTiter 96 Aqueous One solution cell proliferation assay; assay type: functional, cell-based; details: HepG2, 48 h; procedure, shortened: as §2
[8] = system: HEK293; test: Cytotoxicity against HEK293 cells assessed as reduction in cell viability after 48 hrs by CellTiter 96 Aqueous One solution cell proliferation assay; assay type: cell-based; details: Homo sapiens, HEK293, 48 h; procedure, shortened: as §2
[9] = system: HT-1080; test: Cytotoxicity against human HT1080 cells assessed as reduction in cell viability after 48 hrs by CellTiter 96 Aqueous One solution cell proliferation assay; assay type: functional, cell-based; details: HT-1080, 48 h; procedure, shortened: as §2
[10] = target: T1, Urokinase-type plasminogen activator; test: Inhibition of human kidney uPA after 30 mins by gel-based ABPP assay
[11] = system: Homo sapiens; test: Antimetastatic activity against human PSC xenografted in BALB/c nu/nu mouse co-implanted with human AsPC1 cells assessed as reduction in metastasis lesions in liver at 75 mg/kg, po administered twice per week via gavage measured after 28 days post first dose by microscopic analysis; assay type: functional, organism-based
Procedure, shortened: (§3)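 Female athymic BALB/c nu/nu mice, 6–8 weeks old. 1×10^6 AsPC-1 and 1×10^6 human pancreatic stellate cells in 50 µL PBS injected into the pancreatic tail. Treatment randomized on day 7 (n = 4/group) for 4 weeks: 10 mg/kg/day ip in 50 mM sodium acetate pH 5.5/10% DMSO/1% Kolliphor HS-15, or gemcitabine 75 mg/kg by oral gavage twice weekly, or vehicle. At kill, liver scored for visible macrometastases, fixed in formalin, and 4 µm sections stained with H&E. Chi-square test.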

[12] = system: ASPC1; test: Antimetastatic activity against human AsPC1 cells xenografted in BALB/c nu/nu mouse co-implanted with human PSC assessed as reduction in metastasis lesions in liver at 75 mg/kg, po administered twice per week via gavage measured after 28 days post first dose by microscopic analysis; assay type: functional, organism-based; procedure, shortened: as §3

N=C(N)NC(=O)c1nc(-c2cc3ccccc3[nH]2)c(N2CCCCCC2)nc1N
Ki [1]: 5670 nM
inhibition (INH) [2]: Not Active
inhibition (INH) [3]: Not Active
inhibition (INH) [4]: Not Active

N=C(N)NC(=O)c1nc(-c2cncnc2)c(N2CCCCCC2)nc1N
Ki [1]: 108 nM
inhibition [5]: Active
IC50 [6]: > 100 µM
IC50 [7]: > 100 µM
IC50 [8]: > 100 µM
IC50 [9]: 37.1 µM
inhibition (INH) [2]: Not Active
inhibition (INH) [3]: Not Active
inhibition (INH) [4]: Not Active
inhibition [10]: Active

N=C(N)NC(=O)c1nc(-c2cnc(NCCO)nc2)c(N2CCCCCC2)nc1N
Ki [1]: 41 nM

COc1cc(-c2nc(C(=O)NC(=N)N)c(N)nc2N2CCCCCC2)c(OC)nn1
Ki [1]: 315 nM

COc1ncc(-c2nc(C(=O)NC(=N)N)c(N)nc2N2CCCCCC2)c(OC)n1
Ki [1]: 42 nM

N=C(N)NC(=O)c1nc(-c2cnn(CCN3CCOCC3)c2)c(N2CCCCCC2)nc1N
Ki [1]: 658 nM

CC(C)Nc1ncc(-c2nc(C(=O)NC(=N)N)c(N)nc2N2CCCCCC2)cn1
Ki [1]: 42 nM

N=C(N)NC(=O)c1nc(Nc2ncccn2)c(N2CCCCCC2)nc1N
Ki [1]: 228 nM

N=C(N)NC(=O)c1nc(-c2ccc3c(c2)OCO3)c(N2CCCCCC2)nc1N
Ki [1]: 934 nM

N=C(N)NC(=O)c1nc(-c2ccsc2)c(N2CCCCCC2)nc1N
Ki [1]: 1030 nM

N=C(N)NC(=O)c1nc(-c2cnc(N)nc2)c(N2CCCCCC2)nc1N
Ki [1]: 21 nM

Nc1ccn([C@@H]2O[C@H](CO)[C@@H](O)C2(F)F)c(=O)n1
Activity [11]: Active
Activity [12]: Active

CNc1ncc(-c2nc(C(=O)NC(=N)N)c(N)nc2N2CCCCCC2)cn1
Ki [1]: 43 nM

N=C(N)NC(=O)c1nc(-c2ccoc2)c(N2CCCCCC2)nc1N
Ki [1]: 166 nM
